Reference: ChEMBL document CHEMBL3596114, “SAR refinement of antileishmanial N(2),N(4)-disubstituted quinazoline-2,4-diamines” (Bioorg Med Chem, 2015)

Tests used:
[1] = Cytotoxicity against mouse J774A.1 cells assessed as inhibition of cell viability after 72 hrs by MTT assay; format: cell-based; conditions: J774.A1, 72 h
Summary of the method: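 J774A.1 murine macrophages were grown in RPMI with 10% FBS and penicillin/streptomycin at 37 °C, 5% CO2, and plated at 5 × 10^3 cells/well with serial compound dilutions for 72 h. MTT was added for 2 h, then cells were lysed with 10% SDS in 50% DMF for 3–5 h and read at 570 nm. EC50 came from a four-parameter fit, at least three independent experiments, podophyllotoxin control.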

[2] = Selectivity index, ratio of EC50 for mouse J774A.1 cells to EC50 for of beta-lactamase expressing Leishmania donovani MHOM/ET/67/L82 infected in CD-1 mouse peritoneal macrophages
[3] = test system: Leishmania donovani; assay: Antileishmanial activity against […] forms of beta-lactamase expressing Leishmania donovani MHOM/ET/67/L82 infected in CD-1 mouse peritoneal macrophages assessed as inhibition of beta-lactamase activity after 3 days by spectrophotometer assay; format: functional, organism-based; conditions: MHOM/ET/67/L82, 72 h
Summary of the method: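 Intracellular L. donovani assay in macrophages run by an earlier method, with amphotericin B as the control drug. EC50 is the mean ± standard deviation of at least three independent experiments. Where a mean could not be obtained, the value comes from at least two determinations.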

[4] = test system: Spleen; assay: Cmax in Swiss-Webster mouse spleen at 10 mg/kg, ip after 4 hrs by UPLC-MS/MS analysis; format: ADME, organism-based; parameters: dose 10 mg/kg, route intraperitoneal; conditions: in vivo
Summary of the method: (§1)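 Male Swiss Webster mice got a single 10 mg/kg ip dose in DMSO/PEG400/ethanol/water vehicle. Liver and spleen were excised at 4 and 12 h, rinsed, frozen and homogenized in water (liver 3-fold, spleen 4-fold dilution). Tissue concentrations were measured by UPLC-MS/MS (calibration 0.025–25 μM), triplicate determinations.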

[5] = Cmax in Swiss-Webster mouse spleen at 10 mg/kg, ip after 12 hrs by UPLC-MS/MS analysis; format: ADME, organism-based; parameters: dose 10 mg/kg, route intraperitoneal; conditions: read-out: Cmax; summary of the method: as §1
[6] = Cmax in Swiss-Webster mouse liver at 10 mg/kg, ip after 12 hrs by UPLC-MS/MS analysis; format: ADME, organism-based; parameters: dose 10 mg/kg, route intraperitoneal; conditions: read-out: Cmax; summary of the method: as §1
[7] = Half-life in Swiss-Webster mouse plasma at 10 mg/kg, ip by UPLC-MS/MS analysis; format: ADME, organism-based
Summary of the method: (§2)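 Male Swiss Webster mice (20–25 g) got a single ip dose of 10 mg/kg in DMSO/PEG400/ethanol/water (0.5:5:1:3.5, v/v). Blood was drawn at 0.25–12 h, n = 3 per time point, and plasma was extracted with methanol-water plus internal standard. Samples were run by UPLC-MS/MS in SRM positive mode (calibration 0.025–25 μM). AUC, Cmax, Tmax, terminal t1/2 and Vz/F came from noncompartmental analysis.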

[8] = test system: Mus musculus; assay: Toxicity in BALB/c mouse assessed as induction of adverse events at 30 mg/kg/day, ip administered for 5 days; format: organism-based; conditions: in vivo, 120 h
Summary of the method: (§3)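 Female BALB/c mice were dosed ip daily for 5 days at 10 or 30 mg/kg/day and observed for adverse effects.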

[9] = test system: Plasma; assay: Cmax in Swiss-Webster mouse plasma at 10 mg/kg, ip by UPLC-MS/MS analysis; format: ADME, organism-based; parameters: dose 10 mg/kg, route intraperitoneal; conditions: in vivo; summary of the method: as §2
[10] = test system: Mus musculus; assay: Toxicity in BALB/c mouse assessed as induction of adverse events at 10 mg/kg/day, ip administered for 5 days; format: organism-based; conditions: in vivo, 120 h; summary of the method: as §3
[11] = Apparent volume of distribution in Swiss-Webster mouse plasma at 10 mg/kg, ip by UPLC-MS/MS analysis; format: ADME, organism-based; conditions: read-out: Vz/F; summary of the method: as §2
[12] = test system: Leishmania donovani; assay: Antileishmanial activity against Leishmania donovani infected in visceral leishmaniasis BALB/c mouse model assessed as reduction of liver parasitemia at 10 mg/kg/day, ip administered for 5 days; format: functional; conditions: 120 h
Summary of the method: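 Acute murine visceral leishmaniasis model in female BALB/c mice (6–8 weeks). […] Liver parasitemia was expressed as % inhibition versus infected controls.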

[13] = test system: Liver; assay: Cmax in Swiss-Webster mouse liver at 10 mg/kg, ip after 4 hrs by UPLC-MS/MS analysis; format: ADME, organism-based; parameters: dose 10 mg/kg, route intraperitoneal; conditions: in vivo; summary of the method: as §1
[14] = test system: Liver; assay: Half-life in mouse liver microsomes by UPLC analysis; format: ADME
Summary of the method: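 Pooled mouse liver microsomes with NADPH were incubated and the parent compound quantified by UPLC-MS/MS. Half-life was obtained by fitting one-phase exponential decay to percent substrate remaining versus time.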

[15] = Tmax in Swiss-Webster mouse plasma at 10 mg/kg, ip by UPLC-MS/MS analysis; format: ADME, organism-based; summary of the method: as §2
[16] = AUC in Swiss-Webster mouse plasma at 10 mg/kg, ip by UPLC-MS/MS analysis; format: ADME, organism-based; summary of the method: as §2

`c1ccc(CNc2nc(NCc3ccccc3)c3ccccc3n2)cc1` gave an EC50 [1] of 5.5 µM.

`Cc1ccc(CNc2nc(NCc3ccc(C)cc3)c3ccccc3n2)cc1` showed an EC50 [1] of 2.9 µM, a selectivity ratio [2] of 2.6 and an EC50 [3] of 1.1 µM.

Work on `COc1ccc(CNc2nc(NCc3ccc(OC)cc3)c3ccccc3n2)cc1` yielded an EC50 [1] of 2.2 µM, a selectivity ratio [2] of 0.37 and an EC50 [3] of 6 µM.

Compound `CNc1nc(NCc2ccco2)c2ccccc2n1` has an EC50 [3] of over 25 µM.

Compound `CC(C)Nc1nc(NCc2ccco2)c2ccccc2n1` has an EC50 [1] of 17 µM.

`c1coc(CNc2nc(NC3CCC3)nc3ccccc23)c1` gave an EC50 [3] of over 25 µM.

For `c1coc(CNc2nc(NC3CCCC3)nc3ccccc23)c1`, the EC50 [3] was over 25 µM.

`c1coc(CNc2nc(NC3CCCCC3)nc3ccccc23)c1` gave an EC50 [1] of 5.3 µM, a selectivity ratio [2] of 1.3 and an EC50 [3] of 4 µM.

For `CNc1nc(NCc2ccco2)nc2ccccc12`, the EC50 [3] was 20 µM.

For `CC(C)Nc1nc(NCc2ccco2)nc2ccccc12`, the EC50 [1] was 8.3 µM, the selectivity ratio [2] was 0.75 and the EC50 [3] was 11 µM.

`CNc1nc(NC)c2ccccc2n1` showed an EC50 [1] of over 133 µM, a selectivity ratio [2] of over 17.5 and an EC50 [3] of 7.6 µM.

Work on `CNc1nc(NC(C)C)nc2ccccc12` yielded an EC50 [3] of over 25 µM.

Work on `CNc1nc(NCCO)nc2ccccc12` yielded an EC50 [3] of over 25 µM.

Compound `CNc1nc(NC2CCCC2)nc2ccccc12` has an EC50 [1] of 39 µM, a selectivity ratio [2] of 8.9 and an EC50 [3] of 4.4 µM.

In the case of `CCNc1nc(NC(C)C)nc2ccccc12`, the EC50 [1] is reported as over 30 µM, the selectivity ratio [2] is reported as over 4.8 and the EC50 [3] is reported as 6.3 µM.

Compound `CC(C)Nc1nc(NC(C)C)c2ccccc2n1` has an EC50 [1] of over 30 µM, a selectivity ratio [2] of over 13 and an EC50 [3] of 2.3 µM.

`CC(C)Nc1nc(NC2CC2)nc2ccccc12` gave an EC50 [1] of over 40 µM, a selectivity ratio [2] of over 5 and an EC50 [3] of 8 µM.

In the case of `CC(C)Nc1nc(NC2CC2)c2ccccc2n1`, the EC50 [1] is reported as 31 µM, the selectivity ratio [2] is reported as 5.1 and the EC50 [3] is reported as 6.1 µM.

In the case of `CC(C)Nc1nc(NCC2CCCO2)c2ccccc2n1` (stereo unspecified), the EC50 [1] is reported as 46 µM, the selectivity ratio [2] is reported as 5.2 and the EC50 [3] is reported as 8.9 µM.

In the case of `CC(C)Nc1nc(NCc2ccccc2)nc2ccccc12`, the Cmax [4] is reported as 16.5 µM, the concentration at 12 h [5] is reported as 0.18 µM and the concentration at 12 h [6] is reported as 0.54 µM. The half-life [7] was 2.1 h, the EC50 [1] was 7.2 µM and the Activity [8] was “Toxic”. The Cmax [9] was 2.15 µM, the Activity [10] was “Non-toxic” and the selectivity ratio [2] was 19. The Vd/F [11] was 1.15 L/kg, the inhibition in vivo at 10 mg/kg/day [12] was 23.8% and the Cmax [13] was 20.2 µM. The t1/2 [14] was 0.7 h, the Tmax [15] was 0.25 h and the EC50 [3] was 0.38 µM. For the same compound, the AUC(0-inf) [16] was 7.14 µM·h.

In the case of `CC(C)Nc1nc(NCc2ccccc2)c2ccccc2n1`, the EC50 [1] is reported as 6.7 µM, the selectivity ratio [2] is reported as 3.4 and the EC50 [3] is reported as 2 µM.

With `CC(C)Nc1nc(Nc2ccccc2)c2ccccc2n1` the EC50 [1] was 12 µM, the selectivity ratio [2] was 6.3 and the EC50 [3] was 1.9 µM.

`Clc1ccc(CNc2nc(NCc3ccccc3)c3ccccc3n2)cc1` showed a Cmax [4] of 26.6 µM, a concentration at 12 h [5] of 11.4 µM and a concentration at 12 h [6] of 8.51 µM. The half-life [7] was 9.3 h, the EC50 [1] was 3.2 µM and the Activity [8] was “Toxic”. The Cmax [9] was 1.4 µM, the Activity [10] was “Non-toxic” and the selectivity ratio [2] was 5.2. It also gave a Vd/F [11] of 22.3 L/kg, an inhibition in vivo at 10 mg/kg/day [12] of 12% and a Cmax [13] of 25.3 µM. The t1/2 [14] was 1.47 h, the Tmax [15] was 0.5 h and the EC50 [3] was 0.61 µM. For the same compound, the AUC(0-inf) [16] was 15.7 µM·h.

In the case of `Clc1ccc(CNc2nc(NCc3ccccc3)nc3ccccc23)cc1`, the EC50 [1] is reported as 4.6 µM, the selectivity ratio [2] is reported as 5.6 and the EC50 [3] is reported as 0.82 µM.

`Cc1ccc(CNc2nc(NCc3ccccc3)c3ccccc3n2)cc1` gave an EC50 [1] of 4.5 µM, a selectivity ratio [2] of 5.1 and an EC50 [3] of 0.89 µM.

Work on `Cc1ccc(CNc2nc(NCc3ccccc3)nc3ccccc23)cc1` yielded an EC50 [1] of 2.1 µM, a selectivity ratio [2] of 5.4 and an EC50 [3] of 0.39 µM.

`COc1ccc(CNc2nc(NCc3ccccc3)c3ccccc3n2)cc1` gave an EC50 [1] of 4.1 µM, a selectivity ratio [2] of 5.7 and an EC50 [3] of 0.72 µM.

Compound `COc1ccc(CNc2nc(NCc3ccccc3)nc3ccccc23)cc1` has an EC50 [1] of 5.2 µM, a selectivity ratio [2] of 2.1 and an EC50 [3] of 2.5 µM.

`CNc1nc(NCc2ccccc2)nc2ccccc12` gave an EC50 [1] of 15 µM and a selectivity ratio [2] of 100.

`c1ccc(CNc2nc(OCc3ccccc3)c3ccccc3n2)cc1` showed an EC50 [1] of 3.3 µM, a selectivity ratio [2] of 5.1 and an EC50 [3] of 0.65 µM.

Compound `c1ccc(CNc2nc(-c3ccccc3)c3ccccc3n2)cc1` has an EC50 [3] of over 10 µM.

`Cc1ccccc1-c1nc(NCc2ccccc2)nc2ccccc12` showed an EC50 [3] of over 10 µM.

Compound `Cc1ccccc1-c1nc(NCc2ccccc2)c2ccccc2n1` has an EC50 [3] of over 10 µM.

Compound `CCNc1nc(NC)c2ccccc2n1` has an EC50 [3] of over 25 µM.

`C[C@@H]1[C@H](O)[C@@H](C)/C=C/C=C/C=C/C=C/C=C/C=C/C=C/[C@H](O[C@@H]2O[C@H](C)[C@@H](O)[C@H](N)[C@@H]2O)C[C@@H]2O[C@](O)(C[C@@H](O)C[C@@H](O)[C@H](O)CC[C@@H](O)C[C@@H](O)CC(=O)O[C@H]1C)C[C@H](O)[C@H]2C(=O)O` [AMPHOTERICIN B] showed an EC50 [3] of 0.041 µM.

`CCCCCCCCCCCCCCCCOP(=O)([O-])OCC[N+](C)(C)C` [MILTEFOSINE] showed an inhibition in vivo at 10 mg/kg/day [12] of 93.6%.

`COc1cc([C@@H]2c3cc4c(cc3[C@H](O)[C@H]3COC(=O)[C@H]23)OCO4)cc(OC)c1OC` [PODOFILOX] gave an EC50 [1] of 0.021 µM.
